The results in this text go back to ChEMBL document CHEMBL4425111, “Optically Pure, Structural, and Fluorescent Analogues of a Dimeric Y4 Receptor Agonist Derived by an Olefin Metathesis Approach” (J Med Chem, 2016).

SMILES strings stand for the structures.

In data set [1] the target is T1, Neuropeptide Y receptor type 4 (Homo sapiens, UniProt P50391). The experiment in a line: Displacement of [Lys2(sCy5),Arg4]-BVD-15 from C-terminal GFP-tagged neuropeptide Y4R (unknown origin) expressed in human 293TR cells measured after 30 mins by fluorescence analysis. The class given is cell-based.
In data set [2] the target is T1, Neuropeptide Y receptor type 4. The experiment in a line: Agonist activity at GFP-tagged neuropeptide Y4R (unknown origin) expressed in HEK293T cells assessed as beta-arrestin2 recruitment measured after 60 mins by H33342 staining-based imaging method relative to PP. It counts as cell-based. The method in brief:
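Y4R–β-arrestin2 BiFC cell lines were seeded on poly-D-lysine plates and tested 24 h later. Ligands (10^-10–10^-6 M, duplicate wells) were applied in HBSS/0.1% BSA for 60 min at 37°C. Cells were fixed with 3% paraformaldehyde (10 min, 21°C) and nuclei stained with H33342. Confocal images were taken at 405/488 nm, and internal YFP granules ≥3 µm were counted against vehicle or 100 nM PP thresholds.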

For data set [3] the target is unchanged. The experiment in a line: Agonist activity at GFP-tagged neuropeptide Y4R (unknown origin) expressed in HEK293T cells assessed as beta-arrestin2 recruitment measured after 60 mins by H33342 staining-based imaging method. It counts as cell-based.
For data set [4] the target is unchanged. The experiment in a line: Agonist activity at GFP-tagged neuropeptide Y4R (unknown origin) expressed in HEK293T cells assessed as beta-arrestin2 recruitment at 1 uM measured after 60 mins by H33342 staining-based imaging method relative to PP. The class given is cell-based. The procedure, abridged:
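Y4R–β-arrestin2 BiFC cells were stimulated in HBSS/0.1% BSA for 60 min at 37°C, then fixed with 3% paraformaldehyde and stained with H33342. Complemented YFP was imaged by confocal platereader and quantified by granularity analysis with vehicle or 100 nM PP controls. Where agonist activity was not significant, the response at 1 µM peptide was reported.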
In general terms: Activated receptors often draw arrestin, which recruitment assays turn into a signal.

The species named for a further data set is Homo sapiens. In words: Selectivity ratio of IC50 for GFP-tagged neuropeptide Y1R (unknown origin) expressed in HEK293T cells to IC50 for C-terminal GFP-tagged neuropeptide Y4R (unknown origin) expressed in human 293TR cells. The class given is cell-based. The procedure, abridged: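 Whole-cell competition binding used tetracycline-induced 293TR cells expressing Y1-GFP or Y4-GFP. Cells were exposed to competitor for 2 min, then to sCy5-labelled tracer (10 nM for Y1R, 100 nM for Y4R) for 30 min at 37°C.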

Data set [5] can be described thus: Cellular uptake in human 293T-rex cells expressing C-terminal GFP-tagged neuropeptide Y4R measured after 30 mins by fluorescence analysis. The class given is ADME, cell-based. The conditions noted are these: hek-293t, 0.5 h. The method in brief:
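293TR Y4-GFP cells, induced with 1 µg/ml tetracycline for 18–21 h, were incubated with sCy5-labelled peptide for 30 min at 37°C in HBSS/0.1% BSA with H33342. Controls were uninduced cells and 1 µM PP competition. Surface and intracellular sCy5 fluorescence was imaged by confocal platereader.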

T1 sequence (P50391 whole entry): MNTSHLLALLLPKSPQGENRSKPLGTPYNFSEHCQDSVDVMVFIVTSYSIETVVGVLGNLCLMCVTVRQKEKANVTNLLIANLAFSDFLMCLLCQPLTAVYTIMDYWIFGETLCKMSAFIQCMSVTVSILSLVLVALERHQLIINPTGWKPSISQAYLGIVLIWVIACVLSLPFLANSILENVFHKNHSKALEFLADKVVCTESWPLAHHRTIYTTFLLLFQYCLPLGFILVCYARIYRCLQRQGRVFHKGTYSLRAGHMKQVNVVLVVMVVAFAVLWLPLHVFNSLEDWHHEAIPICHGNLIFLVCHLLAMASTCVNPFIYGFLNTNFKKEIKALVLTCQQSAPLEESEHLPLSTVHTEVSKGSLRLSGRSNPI

Take `CC(C)C[C@H](NC(=O)[C@H](CCCNC(=N)N)NC(=O)[C@H](Cc1ccc(O)cc1)NC(=O)[C@H](N)C/C=C\C[C@@H](N)C(=O)N[C@@H](Cc1ccc(O)cc1)C(=O)N[C@@H](CCCNC(=N)N)C(=O)N[C@@H](CC(C)C)C(=O)N[C@@H](CCCNC(=N)N)C(=O)N[C@@H](Cc1ccc(O)cc1)C(N)=O)C(=O)N[C@@H](CCCNC(=N)N)C(=O)N[C@@H](Cc1ccc(O)cc1)C(N)=O`: the IC50 in data set [1] (read-out: pIC50 (converted)) was 24 nM. Further, the Rmax in data set [2] amounted to 61%. Further, in data set [3] (read-out: pEC50 (converted)), the EC50 is 38 nM.
`CCN(CC)c1ccc2c(-c3ccccc3C(=O)N3CCN(C(=O)CCC(=O)N[C@H](C/C=C\C[C@@H](N)C(=O)N[C@@H](Cc4ccc(O)cc4)C(=O)N[C@@H](CCCNC(=N)N)C(=O)N[C@@H](CC(C)C)C(=O)N[C@@H](CCCNC(=N)N)C(=O)N[C@@H](Cc4ccc(O)cc4)C(N)=O)C(=O)N[C@@H](Cc4ccc(O)cc4)C(=O)N[C@@H](CCCNC(=N)N)C(=O)N[C@@H](CC(C)C)C(=O)N[C@@H](CCCNC(=N)N)C(=O)N[C@@H](Cc4ccc(O)cc4)C(N)=O)CC3)c3ccc(=[N+](CC)CC)cc-3oc2c1`: in data set [1] (read-out: pIC50 (converted)), the IC50 was 70.8 nM. The Rmax in data set [2] stood at 39.3%. Moreover, in data set [3] (read-out: pEC50 (converted)), the EC50 is 3.72 nM.
`COC(=O)[C@H](Cc1ccc(O)cc1)NC(=O)[C@H](CCCNC(=N)N)NC(=O)[C@H](CC(C)C)NC(=O)[C@H](CCCNC(=N)N)NC(=O)[C@H](Cc1ccc(O)cc1)NC(=O)[C@@H](N)CCCC[C@H](N)C(=O)N[C@@H](Cc1ccc(O)cc1)C(=O)N[C@@H](CCCNC(=N)N)C(=O)N[C@@H](CC(C)C)C(=O)N[C@@H](CCCNC(=N)N)C(=O)N[C@@H](Cc1ccc(O)cc1)C(=O)OC`: the Rmax in data set [4] amounted to 11.3%. Moreover, the Ratio IC50 in the data set filed under Homo sapiens stood at 0.38. Moreover, the IC50 in data set [1] (read-out: pIC50 (converted)) is 617 nM.
With `CC(C)C[C@H](NC(=O)[C@H](CCCNC(=N)N)NC(=O)[C@H](Cc1ccc(O)cc1)NC(=O)[C@@H](N)C/C=C\C[C@H](N)C(=O)N[C@@H](Cc1ccc(O)cc1)C(=O)N[C@@H](CCCNC(=N)N)C(=O)N[C@@H](CC(C)C)C(=O)N[C@@H](CCCNC(=N)N)C(=O)N[C@@H](Cc1ccc(O)cc1)C(N)=O)C(=O)N[C@@H](CCCNC(=N)N)C(=O)N[C@@H](Cc1ccc(O)cc1)C(N)=O`, in the data set listed under Homo sapiens, the Ratio IC50 amounted to 3.7. Also, the IC50 in data set [1] (read-out: pIC50 (converted)) is 132 nM. For the same molecule, the Rmax in data set [2] amounted to 44.5%. In addition, the EC50 in data set [3] (read-out: pEC50 (converted)) was 30.2 nM.
With `CCN1\C(=C/C=C/C=C/C2=[N+](CCCCCC(=O)N[C@H](CCCC[C@@H](N)C(=O)N[C@@H](Cc3ccc(O)cc3)C(=O)N[C@@H](CCCNC(=N)N)C(=O)N[C@@H](CC(C)C)C(=O)N[C@@H](CCCNC(=N)N)C(=O)N[C@@H](Cc3ccc(O)cc3)C(N)=O)C(=O)N[C@@H](Cc3ccc(O)cc3)C(=O)N[C@@H](CCCNC(=N)N)C(=O)N[C@@H](CC(C)C)C(=O)N[C@@H](CCCNC(=N)N)C(=O)N[C@@H](Cc3ccc(O)cc3)C(N)=O)c3ccc(S(=O)(=O)O)cc3C2(C)C)C(C)(C)c2cc(S(=O)(=O)[O-])ccc21`, the Drug uptake result in data set [5] is reported as “Dose-dependent effect”. The Rmax in data set [2] came out at 65.6%. In addition, the EC50 in data set [3] (read-out: pEC50 (converted)) was 33.1 nM.
The matching figures for `CCN1\C(=C/C=C/C=C/C2=[N+](CCCCCC(=O)N[C@@H](CCCC[C@H](N)C(=O)N[C@@H](Cc3ccc(O)cc3)C(=O)N[C@@H](CCCNC(=N)N)C(=O)N[C@@H](CC(C)C)C(=O)N[C@@H](CCCNC(=N)N)C(=O)N[C@@H](Cc3ccc(O)cc3)C(N)=O)C(=O)N[C@@H](Cc3ccc(O)cc3)C(=O)N[C@@H](CCCNC(=N)N)C(=O)N[C@@H](CC(C)C)C(=O)N[C@@H](CCCNC(=N)N)C(=O)N[C@@H](Cc3ccc(O)cc3)C(N)=O)c3ccc(S(=O)(=O)O)cc3C2(C)C)C(C)(C)c2cc(S(=O)(=O)[O-])ccc21`: “Dose-dependent effect”, 56.6% and 95.5 nM.
For `CC(C)C[C@H](NC(=O)[C@H](CCCNC(=N)N)NC(=O)[C@H](Cc1ccc(O)cc1)NC(=O)[C@H](N)CCCC[C@@H](N)C(=O)N[C@@H](Cc1ccc(O)cc1)C(=O)N[C@@H](CCCNC(=N)N)C(=O)N[C@@H](CC(C)C)C(=O)N[C@@H](CCCNC(=N)N)C(=O)N[C@@H](Cc1ccc(O)cc1)C(N)=O)C(=O)N[C@@H](CCCNC(=N)N)C(=O)N[C@@H](Cc1ccc(O)cc1)C(N)=O`, the Ratio IC50 in the data set listed under Homo sapiens came out at 30. Moreover, the IC50 in data set [1] (read-out: IC50) was 12.7 nM. The Rmax in data set [2] came to 61.5%. In data set [3] (read-out: EC50), the EC50 stood at 4.6 nM.
Turning to `COC(=O)[C@H](Cc1ccc(O)cc1)NC(=O)[C@H](CCCNC(=N)N)NC(=O)[C@H](CC(C)C)NC(=O)[C@H](CCCNC(=N)N)NC(=O)[C@H](Cc1ccc(O)cc1)NC(=O)[C@@H](N)CCCC[C@H](N)C(=O)N[C@@H](Cc1ccc(O)cc1)C(=O)N[C@@H](CCCNC(=N)N)C(=O)N[C@@H](CC(C)C)C(=O)N[C@@H](CCCNC(=N)N)C(=O)N[C@@H](Cc1ccc(O)cc1)C(N)=O`, in data set [1] (read-out: pIC50 (converted)), the IC50 was 93.3 nM. In data set [2], the Rmax was found to be 49.1%. Moreover, the EC50 in data set [3] (read-out: pEC50 (converted)) is over 316 nM.
For `CCN(CC)c1ccc2c(-c3ccccc3C(=O)N3CCN(C(=O)CCC(=O)N[C@@H](C/C=C\C[C@H](N)C(=O)N[C@@H](Cc4ccc(O)cc4)C(=O)N[C@@H](CCCNC(=N)N)C(=O)N[C@@H](CC(C)C)C(=O)N[C@@H](CCCNC(=N)N)C(=O)N[C@@H](Cc4ccc(O)cc4)C(N)=O)C(=O)N[C@@H](Cc4ccc(O)cc4)C(=O)N[C@@H](CCCNC(=N)N)C(=O)N[C@@H](CC(C)C)C(=O)N[C@@H](CCCNC(=N)N)C(=O)N[C@@H](Cc4ccc(O)cc4)C(N)=O)CC3)c3ccc(=[N+](CC)CC)cc-3oc2c1`, the IC50 in data set [1] (read-out: pIC50 (converted)) is 69.2 nM. In addition, the Rmax in data set [2] amounted to 29.2%. Besides, in data set [3] (read-out: pEC50 (converted)), the EC50 is 5.5 nM.
With `CCN(CC)c1ccc2c(-c3ccccc3C(=O)N3CCN(C(=O)CCC(=O)N[C@@H](CCCC[C@H](N)C(=O)N[C@@H](Cc4ccc(O)cc4)C(=O)N[C@@H](CCCNC(=N)N)C(=O)N[C@@H](CC(C)C)C(=O)N[C@@H](CCCNC(=N)N)C(=O)N[C@@H](Cc4ccc(O)cc4)C(N)=O)C(=O)N[C@@H](Cc4ccc(O)cc4)C(=O)N[C@@H](CCCNC(=N)N)C(=O)N[C@@H](CC(C)C)C(=O)N[C@@H](CCCNC(=N)N)C(=O)N[C@@H](Cc4ccc(O)cc4)C(N)=O)CC3)c3ccc(=[N+](CC)CC)cc-3oc2c1`, the Rmax in data set [4] came to 15.9%. The IC50 in data set [1] (read-out: pIC50 (converted)) was 70.8 nM.
Regarding `CC(C)C[C@H](NC(=O)[C@H](CCCNC(=N)N)NC(=O)[C@H](Cc1ccc(O)cc1)NC(=O)[C@@H](N)CCCC[C@H](N)C(=O)N[C@@H](Cc1ccc(O)cc1)C(=O)N[C@@H](CCCNC(=N)N)C(=O)N[C@@H](CC(C)C)C(=O)N[C@@H](CCCNC(=N)N)C(=O)N[C@@H](Cc1ccc(O)cc1)C(N)=O)C(=O)N[C@@H](CCCNC(=N)N)C(=O)N[C@@H](Cc1ccc(O)cc1)C(N)=O`, in data set [1] (read-out: pIC50 (converted)), the IC50 is 69.2 nM. Further, in data set [2], the Rmax turned out to be 57.1%. The EC50 in data set [3] (read-out: pEC50 (converted)) is 83.2 nM.
